Source: ChEMBL document CHEMBL3102831 (Bioorg Med Chem Lett, 2014)
The source made the active and inactive calls. The calls are words filed in the database; no cut-off is given here.

Legend:
HCT-116 [1] = assay: Cytotoxicity against human HCT116 cells after 48 hrs by MTT assay; assay type: functional, cell-based; details: HCT-116, 48 h
HeLa = assay: Cytotoxicity against human HeLa cells after 48 hrs by MTT assay; assay type: functional, cell-based
[2] = Cytotoxicity against human SPCA2 cells after 48 hrs by MTT assay; assay type: functional, cell-based; details: SPCA2, 48 h
CNE = assay: Cytotoxicity against human CNE cells after 48 hrs by MTT assay; assay type: functional, cell-based
HepG2 = assay: Cytotoxicity against human HepG2 cells after 48 hrs by MTT assay; assay type: functional, cell-based; details: HepG2, 48 h
HUVEC = assay: Cytotoxicity against human HUVEC after 48 hrs by MTT assay; assay type: cell-based
HCT-116 [3] = assay: Induction of apoptosis in human HCT116 cells assessed as change in mitochondrial membrane potential after 24 hrs by JC-1 staining; assay type: functional, cell-based
Outline: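 HCT116 cells treated 24 h at 3 and 5 µM, with untreated cells as 24 h control. Cells were stained with JC-1 and viewed by fluorescence microscopy. Monomer was excited at 514 nm with emission 515–545 nm (green); J-aggregates were excited at 585 nm with emission 570–600 nm (red). Potential loss is read as a red-to-green shift.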

HCT-116 [4] = assay: Cell cycle arrest in human HCT116 cells assessed as accumulation at S phase after 48 hrs using propidium iodide staining by FACS analysis (reference value: 23.29%); assay type: functional
Outline: (§1)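 HCT116 cells exposed 48 h to compound at 3 and 5 µM, with untreated cells as control. Cells were stained with propidium iodide, and DNA content was measured by flow cytometry. Read-out is the percentage of cells in G1, S and G2 phases.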

HCT-116 [5] = assay: Cell cycle arrest in human HCT116 cells assessed as accumulation at G1 phase after 48 hrs using propidium iodide staining by FACS analysis (reference value: 39.08%); assay type: functional; outline: as §1

Row | Structure (SMILES) | IC50 (HCT-116 [1]) [µM] | IC50 (HeLa) [µM] | IC50 [2] [µM] | IC50 (CNE) [µM] | IC50 (HepG2) [µM] | IC50 (HUVEC) [µM] | Activity (HCT-116 [3]) | Activity (HCT-116 [4]) [%] | Activity (HCT-116 [5]) [%]
1 | CCOP(=O)(OCC)C(NC(=O)c1cc(O)c2c(c1)C(=O)c1cccc(O)c1C2=O)c1ccccc1 (stereo not drawn) | 17.8 | 38.2 | 27.4 | 34.3 | 39.2 | > 100 |  |  | 
2 | CCOP(=O)(OCC)C(NC(=O)c1cc(O)c2c(c1)C(=O)c1cccc(O)c1C2=O)c1ccc(Br)cc1 (stereo not drawn) | 65.5 | 98.2 | 88.2 | 42.5 | 94.2 | > 100 |  |  | 
3 | CCOP(=O)(OCC)C(NC(=O)c1cc(O)c2c(c1)C(=O)c1cccc(O)c1C2=O)c1cccc(Br)c1 (stereo not drawn) | 40.2 | 78.2 | 75.4 | 40.1 | 62.4 | > 100 |  |  | 
4 | CCOP(=O)(OCC)C(NC(=O)c1cc(O)c2c(c1)C(=O)c1cccc(O)c1C2=O)c1ccccc1OC (stereo not drawn) | 8.37 | 25.6 | 15 | 28.6 | 30 | > 100 |  |  | 
5 | CCOP(=O)(OCC)C(NC(=O)c1cc(O)c2c(c1)C(=O)c1cccc(O)c1C2=O)c1cccc(C)c1 (stereo not drawn) | 45.4 | 73.3 | 67.7 | 74.2 | 62.2 | > 100 |  |  | 
6 | CCOP(=O)(OCC)C(NC(=O)c1cc(O)c2c(c1)C(=O)c1cccc(O)c1C2=O)c1ccc(F)cc1 (stereo not drawn) | 57.8 | 95.4 | 24.3 | 34.6 | 59.4 | > 100 |  |  | 
7 | CCOP(=O)(OCC)C(NC(=O)c1cc(O)c2c(c1)C(=O)c1cccc(O)c1C2=O)c1c2ccccc2cc2ccccc12 (stereo not drawn) | > 100 | > 100 | > 100 | > 100 | > 100 | > 100 |  |  | 
8 | CCOP(=O)(OCC)C(NC(=O)c1cc(O)c2c(c1)C(=O)c1cccc(O)c1C2=O)c1ccc2ccccc2c1 (stereo not drawn) | > 100 | > 100 | > 100 | > 100 | > 100 | > 100 |  |  | 
9 | O=c1[nH]cc(F)c(=O)[nH]1 [FLUOROURACIL] | 5.78 | 35.3 | 42.2 | 40.2 | 30 | 56 | Active | 28 | 65.6
10 | CCOP(=O)(OCC)C(NC(=O)c1cc(O)c2c(c1)C(=O)c1cccc(O)c1C2=O)c1ccccc1Br (stereo not drawn) | 48.9 | 79.6 | 85.5 | 55.7 | 88.3 | > 100 |  |  | 
